“Also recorded” adds a separate entry of the source.
Test system: sperm–egg plasma membrane adhesion and fusion (zona-free eggs, acrosome-reacted sperm)
Assay: In vitro sperm–egg adhesion and fusion assay with active site peptides
Assay type: cell-based, mouse
Conditions: peptide 500 μM, Fig. 2, FI and FR taken together
How it was run: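 Mice superovulated with 10 IU PMSG and 5 IU hCG 48 h apart. Metaphase II eggs collected ~12 h post-hCG, cumulus removed with hyaluronidase, zonae with chymotrypsin, then DAPI-preloaded. Peptide added 30 min before capacitated, acrosome-reacted sperm (2–4 × 10^4/ml final) and present throughout. Coincubated 30 min, 37 °C, 5% CO2, Whittingham's/3% BSA. Scored sperm bound/egg, FI and FR; 43–82 eggs per peptide.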

SVDECDLL [ADAM 5 peptide] was tested. Which “inhibition of sperm–egg binding and fusion (stated jointly)” value did it give?
Its value is “essentially no inhibition; also recorded: did not inhibit”.

Reference: article PMC2139869 (The Journal of Cell Biology, 1997)
